Reference: ChEMBL document CHEMBL1156669, “Aldehyde dehydrogenase inhibitors: alpha,beta-acetylenic N-substituted aminothiolesters are reversible growth inhibitors of normal epithelial but irreversible apoptogens for cancer epithelial cells from human prostate in culture” (Eur J Med Chem, 2008)
Values belong to the molecule of their own block, whether it stands above or below them. Activity calls are given as the source filed them. The calls are words filed in the database; no cut-off is given here.

Columns and labels:
DU-145 [1] = test: Growth inhibition of human DU145 cells administered after 3 days; format: functional, cell-based; conditions: DU-145, 72 h
Method in brief: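 DU145 in RPMI 1640 with 10% FCS; 1 × 10⁵ cells per well in 24-well plates, compound added 4 h after seeding. After 3 days the adherent sheet was washed twice with PBS and harvested in 0.14 M NaOH, and protein content measured. IC50 is the mean of three experiments.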

DU-145 [2] = test: Growth inhibition of human DU145 cells at 2 uM after 3 days; format: functional; conditions: DU-145, 72 h
Method in brief: (§1)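 Cells seeded at 1 × 10⁵ per well in 24-well plates; compound added 4 h post-seeding and left for 3 days. Growth inhibition measured as protein content relative to control. HPENC values are means of three experiments in duplicate; DU145 values are means of five experiments in duplicate.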

[3] = molecular target: T1, Aldehyde dehydrogenase, dimeric NADP-preferring (Homo sapiens) (UniProt P30838); test: Inhibition of ALDH3 in human DU145 cells at 2.5 uM after 3 days; format: cell-based; conditions: DU-145
T1 sequence (whole entry): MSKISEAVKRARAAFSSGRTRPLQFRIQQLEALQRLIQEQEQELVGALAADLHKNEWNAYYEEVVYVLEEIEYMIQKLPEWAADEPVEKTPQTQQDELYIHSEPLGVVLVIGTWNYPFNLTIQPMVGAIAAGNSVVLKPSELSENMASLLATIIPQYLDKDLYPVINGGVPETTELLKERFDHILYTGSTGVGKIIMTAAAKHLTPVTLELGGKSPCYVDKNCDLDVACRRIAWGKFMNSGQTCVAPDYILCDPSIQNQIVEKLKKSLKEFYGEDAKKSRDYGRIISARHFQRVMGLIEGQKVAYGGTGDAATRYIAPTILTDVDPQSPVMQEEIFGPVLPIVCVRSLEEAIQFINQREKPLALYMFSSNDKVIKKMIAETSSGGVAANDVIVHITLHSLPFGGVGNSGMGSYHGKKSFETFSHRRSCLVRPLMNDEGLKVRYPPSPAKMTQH
Method in brief: (§2)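 DU145 treated for 3 days, trypsinised, washed in PBS and lysed in 60 mM sodium phosphate pH 7 with 1% Triton X-100 and 1 mM EDTA, 30 min at 4 °C; lysate spun at 48,000g for 30 min. ALDH1: supernatant in phosphate pH 8.5, 1 mM EDTA, 100 mM KCl, 2.35 mM NAD, propanal substrate. ALDH3: 5 mM benzaldehyde, 2.5 mM NADP, 1 mM pyrazole. Two experiments in duplicate.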

[4] = Growth inhibition of HPEN cells at 2 uM after 3 days; format: cell-based; conditions: human; method in brief: as §1
DU-145 [5] = test: Reversal of growth inhibition in human DU145 cells assessed as increase in cell number at 15 uM on day 3 replaced with fresh medium without drug and measured after 8 days; format: functional
Method in brief: (§3)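 Cells were treated for 3 days. The medium was then aspirated, the sheet washed with PBS and fresh drug-free medium added, followed by 5 more days of culture. Growth measured on day 8 as adherent-cell protein and expressed relative to the day-3 protein content of parallel wells. Two experiments in duplicate.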

[6] = molecular target: T2, Aldehyde dehydrogenase 1A1 (Homo sapiens) (UniProt P00352); test: Inhibition of ALDH1 in human DU145 cells at 7.5 uM after 3 days; format: cell-based; conditions: DU-145; method in brief: as §2
T2 sequence (whole entry): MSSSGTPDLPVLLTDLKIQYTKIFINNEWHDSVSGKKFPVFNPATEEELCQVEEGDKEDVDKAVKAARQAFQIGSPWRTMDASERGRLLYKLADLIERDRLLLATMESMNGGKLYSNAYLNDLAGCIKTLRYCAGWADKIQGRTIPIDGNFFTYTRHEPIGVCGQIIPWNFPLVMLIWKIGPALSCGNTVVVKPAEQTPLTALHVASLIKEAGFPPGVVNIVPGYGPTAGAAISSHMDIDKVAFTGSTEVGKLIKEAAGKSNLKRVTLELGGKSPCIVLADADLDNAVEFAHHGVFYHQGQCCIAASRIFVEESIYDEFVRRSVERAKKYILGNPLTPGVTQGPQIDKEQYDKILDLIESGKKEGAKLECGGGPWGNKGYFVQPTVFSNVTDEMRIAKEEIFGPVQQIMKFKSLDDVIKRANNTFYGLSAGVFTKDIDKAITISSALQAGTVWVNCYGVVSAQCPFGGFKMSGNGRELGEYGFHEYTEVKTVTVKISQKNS

[7] = Reversal of growth inhibition in HPEN cells assessed as increase in cell number at 10 uM after 8 days; format: cell-based; conditions: human, 192 h
Method in brief: (§4)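 Cells seeded in six wells and treated from 4 h after seeding. Two wells were left in the original drug-containing medium for a further 5 days. Growth measured on day 8 as protein content of adherent cells and expressed as the day 8/day 3 ratio. EtOH vehicle controls were handled identically. Two experiments in duplicate.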

DU-145 [8] = test: Reversal of growth inhibition in human DU145 cells assessed as increase in cell number at 10 uM after 8 days; format: functional; method in brief: as §4
[9] = molecular target: T1, Aldehyde dehydrogenase, dimeric NADP-preferring (Homo sapiens); test: Inhibition of ALDH3 in human DU145 cells at 7.5 uM after 3 days; format: cell-based; conditions: DU-145; method in brief: as §2
DU-145 [10] = test: Growth inhibition of human DU145 cells at 5 uM after 3 days; format: functional; conditions: DU-145, 72 h; method in brief: as §1
[11] = molecular target: T2, Aldehyde dehydrogenase 1A1 (Homo sapiens); test: Inhibition of ALDH1 in human DU145 cells at 2.5 uM after 3 days; format: cell-based; conditions: DU-145; method in brief: as §2
MRC5 = test: Growth inhibition of human MRC5 cells; format: cell-based
DU-145 [12] = test: Growth inhibition of human DU145 cells at 10 uM after 3 days; format: functional; conditions: DU-145, 72 h; method in brief: as §1
[13] = Growth inhibition of HPEN cells at 15 uM after 3 days; format: cell-based; conditions: human
Method in brief: (§5)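 Vehicle controls received 0.5% EtOH. Cells seeded at 1 × 10⁵ per well, compound added at 4 h. Growth inhibition measured by protein content at day 3; two experiments, each in duplicate.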

DU-145 [14] = test: Reversal of growth inhibition in human DU145 cells assessed as increase in cell number at 15 uM after 8 days; format: functional; method in brief: as §4
[15] = Reversal of growth inhibition in HPEN cells assessed as increase in cell number at 15 uM on day 3 replaced with fresh medium without drug and measured after 8 days; format: cell-based; conditions: human, 192 h; method in brief: as §3
[16] = Growth inhibition of HPEN cells at 10 uM after 3 days; format: cell-based; conditions: human; method in brief: as §1
[17] = Growth inhibition of human androgen-resistant ME cells after 3 days; format: functional; conditions: 72 h
Method in brief: (§6)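 MOP (androgen-sensitive, LNCaP grown long-term in steroid-deprived medium) and ME (from regrown MOP xenografts under androgen) in RPMI 1640 with 5% charcoal-treated FCS. Seeded 1 × 10⁵ cells per well in 24-well plates, compound added at 4 h, cell count by Coulter counter after 3 days. IC50 is the mean of three experiments.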

DU-145 [18] = test: Growth inhibition of human DU145 cells at 15 uM after 3 days; format: functional; conditions: DU-145, 72 h; method in brief: as §5
[19] = Growth inhibition of HPEN cells administered after 3 days; format: cell-based; conditions: Homo sapiens, 72 h
Method in brief: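 HPENC in PrEGM with supplement and 10% FCS; 1 × 10⁵ cells per well in 24-well plates, compound added 4 h after seeding once adhered. After 3 days, growth read as protein content. IC50 is the mean of three experiments.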

[20] = molecular target: T2, Aldehyde dehydrogenase 1A1 (Homo sapiens); test: Inhibition of ALDH1 in human DU145 cells at 5 uM after 3 days; format: cell-based; conditions: DU-145; method in brief: as §2
DU-145 [21] = test: Reversal of growth inhibition in human DU145 cells assessed as increase in cell number at 10 uM on day 3 replaced with fresh medium without drug and measured after 8 days; format: functional; method in brief: as §3
BaF3 = test: Induction of apoptosis in mouse BAF3 cells overexpressing bcl2; format: functional, cell-based
[22] = molecular target: T3, Aldehyde dehydrogenase 1, mitochondrial (Saccharomyces cerevisiae) (UniProt P22281); test: Inhibition of yeast ALDH1 at 600 uM
T3 sequence (whole entry): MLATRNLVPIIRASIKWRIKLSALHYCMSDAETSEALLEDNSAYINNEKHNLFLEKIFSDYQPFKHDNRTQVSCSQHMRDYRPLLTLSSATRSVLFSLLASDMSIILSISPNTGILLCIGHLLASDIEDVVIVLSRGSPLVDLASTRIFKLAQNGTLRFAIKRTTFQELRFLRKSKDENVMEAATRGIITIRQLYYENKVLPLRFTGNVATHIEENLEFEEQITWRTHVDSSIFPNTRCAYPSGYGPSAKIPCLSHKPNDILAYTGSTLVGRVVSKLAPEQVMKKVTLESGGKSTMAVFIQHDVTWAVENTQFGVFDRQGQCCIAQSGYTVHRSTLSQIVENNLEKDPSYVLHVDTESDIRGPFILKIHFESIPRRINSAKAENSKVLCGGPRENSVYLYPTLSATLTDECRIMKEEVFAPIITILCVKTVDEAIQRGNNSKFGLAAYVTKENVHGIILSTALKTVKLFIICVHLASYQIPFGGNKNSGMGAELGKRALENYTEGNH

[23] = molecular target: T1, Aldehyde dehydrogenase, dimeric NADP-preferring (Homo sapiens); test: Inhibition of ALDH3 in human DU145 cells at 5 uM after 3 days; format: cell-based; conditions: DU-145; method in brief: as §2
[24] = Reversal of growth inhibition in HPEN cells assessed as increase in cell number at 15 uM after 8 days; format: cell-based; conditions: human, 192 h; method in brief: as §4
[25] = Reversal of growth inhibition in HPEN cells assessed as increase in cell number at 10 uM on day 3 replaced with fresh medium without drug and measured after 8 days; format: cell-based; conditions: human, 192 h; method in brief: as §3
[26] = Growth inhibition of HPEN cells at 5 uM after 3 days; format: cell-based; conditions: human; method in brief: as §1
[27] = Growth inhibition of human androgen-sensitive MOP cells after 3 days; format: functional; conditions: 72 h; method in brief: as §6
DU-145 [28] = test: Increase in superoxide anion level in human DU145 cells at 10 uM after 3 days by flow cytometry; format: functional, cell-based
[29] = Growth inhibition of rat JM2 cells; format: functional, cell-based
DU-145 [30] = test: Decrease in redox potential in human DU145 cells at 10 uM after 3 days by flow cytometry; format: functional, cell-based
DU-145 [31] = test: Induction of apoptosis in human DU145 cells assessed as apoptotic cells in flow cytometry region H3 at 10 uM after 3 days by flow cytometry
RH7777 = test: Growth inhibition of RH7777 cells; format: functional, cell-based; conditions: Rattus norvegicus
DU-145 [32] = test: Induction of apoptosis in human DU145 cells assessed as apoptotic cells in flow cytometry region H1 at 10 uM after 3 days by flow cytometry

IC50 (DU-145 [1]): > 100 µM
Compound: CSC(C#CC(C)(C)N1CCOCC1)=[N+](C)C

IC50 (DU-145 [1]): 6.2 µM
Compound: CSC(=O)C#CC(C)(C)N1Cc2ccccc2C1

inhibition [3]: 40% | inhibition [6]: 32% | inhibition [9]: 78% | inhibition [11]: 3% | IC50 (DU-145 [1]): 9.3 µM | inhibition [20]: 20% | IC50 (BaF3): 12 µM | inhibition [22]: 15% | inhibition [23]: 60%
Compound: CSC(=O)C#CC(C)(C)N1CCOCC1
inhibition at 2 µM (DU-145 [2]): 0% | inhibition at 72 h, 2 µM [4]: 3% | Activity (DU-145 [5]): 1.6 | Activity [7]: 0.4 | Activity (DU-145 [8]): 3 | inhibition at 5 µM (DU-145 [10]): 8% | IC50 (MRC5): 29 µM | inhibition at 10 µM (DU-145 [12]): 70% | inhibition at 72 h, 15 µM [13]: 37% | Activity (DU-145 [14]): 1.9 | Activity [15]: 2.6 | inhibition at 72 h, 10 µM [16]: 11% | IC50 [17]: 10 µM | inhibition at 15 µM (DU-145 [18]): 88% | IC50 [19]: > 10 µM | Activity (DU-145 [21]): 2.6 | Activity [24]: 1.4 | Activity [25]: 1.6 | inhibition at 72 h, 5 µM [26]: 6% | IC50 [27]: 10 µM

inhibition [3]: 40% | inhibition [6]: 78% | inhibition [9]: 100% | inhibition [11]: 15% | IC50 (DU-145 [1]): 7.2 µM | inhibition [20]: 40% | inhibition [23]: 62%
Compound: CSC(=O)C#CC(C)(C)N(C)C
inhibition at 2 µM (DU-145 [2]): 6% | Activity (DU-145 [28]): Active | inhibition at 72 h, 2 µM [4]: 6% | Activity [7]: 0.9 | Activity (DU-145 [8]): 2.5 | IC50 [29]: 10 µM | inhibition at 5 µM (DU-145 [10]): 34% | IC50 (MRC5): 8 µM | inhibition at 10 µM (DU-145 [12]): 78% | Activity (DU-145 [30]): Active | inhibition at 72 h, 10 µM [16]: 60% | IC50 [17]: 3 µM | IC50 [19]: 9.7 µM | Activity (DU-145 [31]): Active | IC50 (RH7777): 10 µM | Activity (DU-145 [21]): 2.7 | Activity (DU-145 [32]): Active | Activity [25]: 2.8 | inhibition at 72 h, 5 µM [26]: 23% | IC50 [27]: 3 µM

IC50 (DU-145 [1]): 7 µM
Compound: CSC(=O)C#CC(C)(C)N1CCc2ccccc21

IC50 (DU-145 [1]): > 600 µM
Compound: CSC(=O)C#CC(C)(C)[N+](C)(C)C
IC50 [19]: 590 µM

IC50 (DU-145 [1]): 6 µM
Compound: CSC(=O)C#CC(C)(C)N(C)CCc1ccccc1

IC50 (DU-145 [1]): 7 µM
Compound: CSC(=O)C#CC(C)(C)N(Cc1ccccc1)Cc1ccccc1
